For assay [1], the system named is F508del-CFTR in BHK cells. Nature of the assay: HTS F508del-CFTR correction assay. It counts as cell-based, hamster. As to conditions: 24 h treatment.
The target in assay [2] is T1, PARP3 (Homo sapiens, UniProt Q9Y6F1).
T1 sequence (Q9Y6F1 1-533): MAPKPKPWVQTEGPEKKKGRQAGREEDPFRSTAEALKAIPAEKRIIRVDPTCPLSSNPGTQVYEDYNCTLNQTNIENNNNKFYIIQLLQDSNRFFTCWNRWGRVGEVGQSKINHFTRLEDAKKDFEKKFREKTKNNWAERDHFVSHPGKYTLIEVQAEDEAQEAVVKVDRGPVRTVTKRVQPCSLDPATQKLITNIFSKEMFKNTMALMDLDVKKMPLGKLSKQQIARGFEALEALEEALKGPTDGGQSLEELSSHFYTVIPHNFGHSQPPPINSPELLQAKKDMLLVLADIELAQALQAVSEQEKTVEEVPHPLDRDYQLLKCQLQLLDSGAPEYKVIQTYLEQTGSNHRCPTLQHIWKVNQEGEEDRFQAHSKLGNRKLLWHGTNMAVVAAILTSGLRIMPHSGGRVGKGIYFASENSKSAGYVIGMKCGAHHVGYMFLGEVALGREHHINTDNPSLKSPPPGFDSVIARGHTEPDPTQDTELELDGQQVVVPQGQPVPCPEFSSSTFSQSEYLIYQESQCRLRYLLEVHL
As to the kind of experiment: PARP enzymatic assay. As to conditions: for Inhibition of PARP3, mean (panel): 10 μM, 0 equals no inhibition, 100 total inhibition, N = 5 (Table 5); for IC50: read-out: IC50 PARP3, dose response 1 nM to 1 mM; for PARP3 inhibition at 1 μM: from dose response data. It counts as biochemical.

Assay [3] has as its target T2, PARP16 (Homo sapiens, UniProt Q8N5Y8).
T2 sequence (Q8N5Y8 1-322): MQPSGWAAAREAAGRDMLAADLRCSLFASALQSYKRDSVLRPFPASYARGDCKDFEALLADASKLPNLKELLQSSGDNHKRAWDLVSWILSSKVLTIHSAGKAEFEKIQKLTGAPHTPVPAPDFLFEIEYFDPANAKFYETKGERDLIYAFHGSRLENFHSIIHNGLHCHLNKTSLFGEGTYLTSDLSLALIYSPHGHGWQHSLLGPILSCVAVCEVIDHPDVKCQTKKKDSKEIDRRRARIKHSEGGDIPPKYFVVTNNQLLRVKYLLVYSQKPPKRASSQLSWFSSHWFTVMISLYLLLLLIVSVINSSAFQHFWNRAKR
Nature of the assay: Modified PARP enzymatic assay with IRE-1 as substrate, PARP16. It counts as biochemical. As to conditions: for PARP16 inhibition at 1 μM: from dose response data; for Selectivity: greater IC50 potency for PARP16 compared with PARP3: ratio of IC50 values, in vitro; for IC50: read-out: IC50 PARP16, dose response 1 nM to 1 mM.

Assay [4] concerns the target PARP1 (Homo sapiens, UniProt P09874). As to the kind of experiment: PARP enzymatic assay. The class given is biochemical. As to conditions: read-out: IC50 PARP1; dose response 1 nM to 1 mM.
Assay [5] deals with F508del-CFTR in BHK cells. As to conditions: cited from earlier work.
The target of assay [6] is T3, TANKYRASE 2 (Homo sapiens, UniProt Q9H2K2).
T3 sequence (Q9H2K2 1-1166): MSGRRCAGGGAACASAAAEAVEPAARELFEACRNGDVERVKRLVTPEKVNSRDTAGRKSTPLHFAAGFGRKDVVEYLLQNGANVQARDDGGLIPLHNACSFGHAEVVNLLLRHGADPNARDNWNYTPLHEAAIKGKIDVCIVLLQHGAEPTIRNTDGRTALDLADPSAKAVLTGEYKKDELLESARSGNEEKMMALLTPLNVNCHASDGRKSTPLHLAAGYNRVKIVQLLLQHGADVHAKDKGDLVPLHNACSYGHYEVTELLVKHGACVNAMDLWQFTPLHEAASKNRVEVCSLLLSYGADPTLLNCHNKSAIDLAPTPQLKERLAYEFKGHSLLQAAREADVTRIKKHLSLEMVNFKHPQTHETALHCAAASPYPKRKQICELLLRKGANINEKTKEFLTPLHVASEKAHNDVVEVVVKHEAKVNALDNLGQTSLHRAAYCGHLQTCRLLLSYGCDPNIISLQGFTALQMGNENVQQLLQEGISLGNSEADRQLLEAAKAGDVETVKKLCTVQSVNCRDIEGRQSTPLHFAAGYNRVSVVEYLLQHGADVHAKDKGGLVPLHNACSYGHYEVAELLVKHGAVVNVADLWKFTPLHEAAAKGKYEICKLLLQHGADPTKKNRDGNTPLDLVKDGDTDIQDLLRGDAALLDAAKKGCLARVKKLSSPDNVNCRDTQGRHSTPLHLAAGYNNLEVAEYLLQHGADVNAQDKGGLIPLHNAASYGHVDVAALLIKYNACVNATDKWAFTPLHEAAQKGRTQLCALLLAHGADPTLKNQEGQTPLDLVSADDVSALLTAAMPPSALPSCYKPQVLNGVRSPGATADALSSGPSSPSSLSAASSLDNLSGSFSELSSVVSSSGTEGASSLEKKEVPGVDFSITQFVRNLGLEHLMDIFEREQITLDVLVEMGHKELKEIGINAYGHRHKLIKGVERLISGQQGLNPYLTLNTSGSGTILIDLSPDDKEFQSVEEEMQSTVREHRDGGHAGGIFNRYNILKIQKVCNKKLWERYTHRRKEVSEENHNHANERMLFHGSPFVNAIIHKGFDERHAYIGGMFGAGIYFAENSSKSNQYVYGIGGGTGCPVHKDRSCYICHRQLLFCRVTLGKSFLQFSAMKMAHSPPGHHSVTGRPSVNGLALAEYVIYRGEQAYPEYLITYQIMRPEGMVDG
As to the kind of experiment: PARP enzymatic assay, TANKYRASE 2. The class given is biochemical. Conditions: 10 μM; 0 equals no inhibition, 100 total inhibition; N = 5 (Table 5). The method, boiled down:
(§1)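 Recombinant human PARP-5a (tankyrase 1) and PARP-5b (tankyrase 2) were obtained commercially. Inhibition was measured with a universal chemiluminescent PARP kit according to the manufacturer's protocol. Anchored histone proteins coated on strip wells served as the ADP-ribosylation substrate.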

Assay [7] concerns F508del-CFTR in BHK cells. As to the kind of experiment: FMP functional F508del-CFTR correction assay. It counts as cell-based, hamster. Conditions: 1 μM each, 24 h pretreatment, forskolin + genistein, BHK cells (Figure 2C). The gist of the method: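 BHK cells expressing F508del-CFTR were seeded at 25 000 cells per well and treated with test compound (1 μM) for 24 h, then washed with PBS. Cells were loaded with a voltage-sensitive oxonol-derived FLIPR dye plus quencher in low-chloride gluconate/HEPES buffer (pH 7.4) containing genistein (50 μM) for 5 min at room temperature. Forskolin (10 μM) was added, and the mean initial fluorescence rate (Vmax) was expressed as % of VX809 response.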

Assay [8] has as its system PARP5. As to the kind of experiment: PARP enzymatic assay, PARP5. It counts as biochemical. As to conditions: 10 μM; 0 equals no inhibition, 100 total inhibition; N = 5 (Table 5). The method, boiled down: (§2)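 Commercial recombinant PARP2, PARP4, PARP-5a and PARP-5b were assayed with a chemiluminescent universal PARP kit on histone-coated strip wells, following the manufacturer's protocol. Anchored histones served as the ADP-ribosylation substrate. Inhibition was read as loss of chemiluminescent signal.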

Assay [9] addresses T4, TANKYRASE1 (Homo sapiens, UniProt O95271).
T4 sequence (O95271 1-1327): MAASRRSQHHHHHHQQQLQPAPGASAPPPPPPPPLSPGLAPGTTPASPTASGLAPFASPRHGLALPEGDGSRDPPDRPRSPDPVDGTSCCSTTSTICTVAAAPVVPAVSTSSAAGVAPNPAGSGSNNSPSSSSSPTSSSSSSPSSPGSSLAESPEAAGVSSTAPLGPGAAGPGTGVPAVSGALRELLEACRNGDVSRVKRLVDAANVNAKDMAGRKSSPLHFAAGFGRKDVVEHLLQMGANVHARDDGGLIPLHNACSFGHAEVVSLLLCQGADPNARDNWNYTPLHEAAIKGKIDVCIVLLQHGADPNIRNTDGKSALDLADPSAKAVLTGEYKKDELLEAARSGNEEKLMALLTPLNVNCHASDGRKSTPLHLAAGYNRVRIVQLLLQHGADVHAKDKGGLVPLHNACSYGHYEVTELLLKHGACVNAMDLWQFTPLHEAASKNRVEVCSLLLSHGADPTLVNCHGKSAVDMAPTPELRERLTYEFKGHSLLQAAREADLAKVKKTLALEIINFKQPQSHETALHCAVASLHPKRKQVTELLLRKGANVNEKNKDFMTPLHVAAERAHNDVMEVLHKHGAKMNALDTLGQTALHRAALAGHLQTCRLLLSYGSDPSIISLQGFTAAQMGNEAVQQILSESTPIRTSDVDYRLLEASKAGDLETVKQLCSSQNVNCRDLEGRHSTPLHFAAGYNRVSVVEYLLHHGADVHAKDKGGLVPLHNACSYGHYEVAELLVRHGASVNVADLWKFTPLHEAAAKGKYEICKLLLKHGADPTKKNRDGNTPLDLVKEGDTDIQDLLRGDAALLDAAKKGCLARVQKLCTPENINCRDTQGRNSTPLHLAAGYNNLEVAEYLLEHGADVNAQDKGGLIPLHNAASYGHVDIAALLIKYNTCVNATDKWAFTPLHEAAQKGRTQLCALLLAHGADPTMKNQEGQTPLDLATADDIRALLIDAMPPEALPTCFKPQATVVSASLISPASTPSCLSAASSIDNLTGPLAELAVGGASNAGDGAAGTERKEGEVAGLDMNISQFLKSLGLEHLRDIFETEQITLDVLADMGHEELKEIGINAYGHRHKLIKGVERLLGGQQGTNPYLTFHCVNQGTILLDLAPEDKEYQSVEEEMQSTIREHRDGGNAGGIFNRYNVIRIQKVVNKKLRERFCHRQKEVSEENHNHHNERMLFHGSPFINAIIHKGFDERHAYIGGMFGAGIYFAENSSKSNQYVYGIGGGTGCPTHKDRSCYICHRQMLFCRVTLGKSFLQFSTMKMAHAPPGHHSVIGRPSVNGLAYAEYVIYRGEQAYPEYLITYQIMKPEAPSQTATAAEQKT
As to the kind of experiment: PARP enzymatic assay, TANKYRASE1. As to conditions: 10 μM; 0 equals no inhibition, 100 total inhibition; N = 5 (Table 5). The class given is biochemical. The gist of the method: as §1

Assay [10] concerns PARP2. Nature of the assay: PARP enzymatic assay, PARP2. The class given is biochemical. Conditions: 10 μM; 0 equals no inhibition, 100 total inhibition; N = 5 (Table 5). The method, boiled down:
as §2

The target of assay [11] is PARP4 (Homo sapiens, UniProt Q9UKK3). As to the kind of experiment: PARP enzymatic assay, PARP4. It counts as biochemical. Conditions: 10 μM; 0 equals no inhibition, 100 total inhibition; N = 5 (Table 5). The method, boiled down:
as §2

Where [12] appears, read: 1 μM each, BHK cells (Figure 2B).
[13] abbreviates: 10 μM each, BHK cells (Figure 2A).

Sequence of PARP1 (P09874 whole entry): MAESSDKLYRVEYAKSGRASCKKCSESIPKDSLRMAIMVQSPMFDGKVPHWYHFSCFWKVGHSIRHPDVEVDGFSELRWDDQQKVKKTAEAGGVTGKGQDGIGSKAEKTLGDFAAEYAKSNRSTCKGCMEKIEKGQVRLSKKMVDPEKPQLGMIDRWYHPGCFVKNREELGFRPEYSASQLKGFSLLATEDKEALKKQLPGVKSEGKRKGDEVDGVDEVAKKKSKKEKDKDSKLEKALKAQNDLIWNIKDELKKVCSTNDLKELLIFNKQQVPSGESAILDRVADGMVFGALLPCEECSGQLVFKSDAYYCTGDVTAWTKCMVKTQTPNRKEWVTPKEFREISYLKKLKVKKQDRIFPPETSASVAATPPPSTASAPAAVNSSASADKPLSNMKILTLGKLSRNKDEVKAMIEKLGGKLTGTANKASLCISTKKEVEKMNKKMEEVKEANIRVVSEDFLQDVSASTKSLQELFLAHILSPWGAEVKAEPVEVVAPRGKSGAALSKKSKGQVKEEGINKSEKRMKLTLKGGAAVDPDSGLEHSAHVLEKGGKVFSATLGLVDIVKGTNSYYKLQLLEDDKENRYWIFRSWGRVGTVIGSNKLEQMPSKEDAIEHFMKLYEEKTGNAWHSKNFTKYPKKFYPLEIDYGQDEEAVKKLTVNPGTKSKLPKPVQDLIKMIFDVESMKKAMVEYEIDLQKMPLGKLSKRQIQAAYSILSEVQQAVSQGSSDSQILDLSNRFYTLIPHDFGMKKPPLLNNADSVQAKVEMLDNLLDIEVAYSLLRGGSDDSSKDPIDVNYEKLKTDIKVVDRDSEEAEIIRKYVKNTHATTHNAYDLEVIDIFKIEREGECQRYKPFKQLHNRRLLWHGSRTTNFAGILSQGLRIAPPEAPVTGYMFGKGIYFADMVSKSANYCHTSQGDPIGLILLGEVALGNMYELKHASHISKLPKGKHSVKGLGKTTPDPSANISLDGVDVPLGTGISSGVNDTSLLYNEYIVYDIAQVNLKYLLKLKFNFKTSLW
Sequence of PARP4 (Q9UKK3 whole entry, species assumed): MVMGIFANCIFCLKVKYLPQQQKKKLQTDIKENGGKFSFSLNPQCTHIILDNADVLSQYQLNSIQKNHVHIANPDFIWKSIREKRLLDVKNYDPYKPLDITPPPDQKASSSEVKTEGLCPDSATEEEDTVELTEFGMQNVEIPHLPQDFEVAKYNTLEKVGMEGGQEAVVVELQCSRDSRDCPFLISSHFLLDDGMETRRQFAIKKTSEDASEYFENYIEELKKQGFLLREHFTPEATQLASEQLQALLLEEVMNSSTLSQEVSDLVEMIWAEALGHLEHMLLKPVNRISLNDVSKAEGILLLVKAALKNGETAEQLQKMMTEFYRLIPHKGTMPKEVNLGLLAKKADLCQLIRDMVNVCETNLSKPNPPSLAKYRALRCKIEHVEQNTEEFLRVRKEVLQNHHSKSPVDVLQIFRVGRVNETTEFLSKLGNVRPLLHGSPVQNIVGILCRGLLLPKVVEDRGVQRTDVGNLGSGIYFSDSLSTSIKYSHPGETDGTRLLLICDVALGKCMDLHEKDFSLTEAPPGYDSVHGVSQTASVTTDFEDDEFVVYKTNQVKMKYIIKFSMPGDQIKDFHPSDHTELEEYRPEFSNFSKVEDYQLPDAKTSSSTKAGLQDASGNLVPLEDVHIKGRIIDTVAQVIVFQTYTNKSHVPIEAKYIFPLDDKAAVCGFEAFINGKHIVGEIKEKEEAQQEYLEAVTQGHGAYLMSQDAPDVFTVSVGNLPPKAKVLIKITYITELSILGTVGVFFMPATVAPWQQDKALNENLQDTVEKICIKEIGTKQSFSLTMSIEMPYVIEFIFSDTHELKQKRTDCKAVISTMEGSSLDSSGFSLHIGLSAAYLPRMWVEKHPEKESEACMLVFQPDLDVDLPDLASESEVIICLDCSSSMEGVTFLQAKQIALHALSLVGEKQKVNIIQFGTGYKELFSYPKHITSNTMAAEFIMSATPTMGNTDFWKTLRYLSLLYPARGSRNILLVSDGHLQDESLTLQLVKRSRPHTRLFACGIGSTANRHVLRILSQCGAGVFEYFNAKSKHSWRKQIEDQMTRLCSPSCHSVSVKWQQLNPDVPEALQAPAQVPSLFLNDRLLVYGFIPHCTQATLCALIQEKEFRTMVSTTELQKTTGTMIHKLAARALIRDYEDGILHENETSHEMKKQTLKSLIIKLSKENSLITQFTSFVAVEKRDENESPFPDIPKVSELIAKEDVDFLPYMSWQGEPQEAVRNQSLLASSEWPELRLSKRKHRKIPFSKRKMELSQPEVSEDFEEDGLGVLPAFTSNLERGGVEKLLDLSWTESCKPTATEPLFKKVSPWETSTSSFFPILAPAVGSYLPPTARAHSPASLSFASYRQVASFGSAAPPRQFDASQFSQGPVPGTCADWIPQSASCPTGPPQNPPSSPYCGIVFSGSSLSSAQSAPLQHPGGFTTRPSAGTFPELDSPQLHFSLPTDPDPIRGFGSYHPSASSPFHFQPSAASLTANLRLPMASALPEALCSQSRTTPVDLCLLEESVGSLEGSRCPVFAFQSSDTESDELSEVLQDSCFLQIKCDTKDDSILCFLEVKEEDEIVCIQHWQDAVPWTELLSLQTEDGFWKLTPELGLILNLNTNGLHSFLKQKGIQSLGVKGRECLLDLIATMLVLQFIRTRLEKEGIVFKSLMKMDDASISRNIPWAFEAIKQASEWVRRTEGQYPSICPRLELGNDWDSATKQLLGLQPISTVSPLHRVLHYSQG

For the compound `O=C1NCC(c2ccccn2)C(O)c2cc(Cl)c(Cl)cc21` (racemic) [compound 6, (±)-7,8-dichloro-5-hydroxy-4-(pyridin-2-yl)-2,3,4,5-tetrahydro-1H-benzo[c]azepin-1-one], the “F508del-CFTR corrector activity (surface expression) in HTS assay” value (from here on “F508del-CFTR corrector activity”) in assay [1] (setting [12]) is on record as “neither 5 or 6 alone shows corrector activity”; in [1] (setting [13]), “neither compound 5 or 6 alone gives F508del-CFTR correction”. Also, the “Inhibition of PARP3, mean (panel)” value in assay [2] amounted to 25.8. In addition, the IC50 amounted to 74.1 µM in assay [2], 0.362 µM in assay [3] and 17.8 µM in assay [4]. Also, in assay [3], the “PARP16 inhibition at 1 μM” value is 81%. Moreover, in assay [3], the “Selectivity: greater IC50 potency for PARP16 compared with PARP3” value (“Selectivity … with PARP3” below) is given as 205 fold.

For the compound `Nc1nc2c(c(C(=O)O)n1)-c1c([nH]c(Br)c1Br)C(=O)NC2` [compound 2, latonduine B], in assay [5], the “EC50 in the F508del-CFTR trafficking screening assay” value is reported as “low nanomolar”.

Regarding `O=C1NCC(c2ccccc2)C(O)c2ccccc21` (racemic) [compound 5, (±)-5-hydroxy-4-phenyl-2,3,4,5-tetrahydro-1H-benzo[c]azepin-1-one], the “F508del-CFTR corrector activity” value in assay [1] (setting [12]) is given as “neither 5 or 6 alone shows corrector activity”. Further, in assay [1] (setting [13]), the “F508del-CFTR corrector activity” value was “neither compound 5 or 6 alone gives F508del-CFTR correction”. In assay [2], the “Increase in relative PARP3/PARP16 IC50 potency compared with latonduine A (1)” value turned out to be 768 fold; the “PARP3 inhibition at 1 μM” value was determined as 39%; the “Inhibition of PARP3, mean (panel)” value was determined as 95.6; the IC50 is 3.1 µM. Also, the “Selectivity: greater IC50 potency for PARP3 compared with PARP16” value in assay [2] (ratio of IC50 values, in vitro) was determined as 96 fold. In addition, the IC50 in assay [3] turned out to be 296 µM. In addition, the IC50 in assay [4] stood at 20.1 µM.

latonduine A [compound 1]: the “Inhibition of TAN2, mean (panel)” value in [6] was found to be 10.1. For the same compound, the “EC50 in the F508del-CFTR trafficking screening assay” value in assay [5] is reported as “low nanomolar”. For the same compound, the “Functional F508del-CFTR correction in FMP assay” value in assay [7] is given as “generates functional CFTR correction”. For the same compound, the “Inhibition of PARP5, mean (panel)” value in assay [8] was found to be 9.9. For the same compound, in [2], the “PARP3 inhibition at 1 μM” value turned out to be 37%; the “Inhibition of PARP3, mean (panel)” value was 83.7; the IC50 stood at 3.4 µM. For the same compound, in assay [9], the “Inhibition of TAN1, mean (panel)” value is reported as 11.7. Also, the “Inhibition of PARP2, mean (panel)” value in [10] is on record as 21.6. Further, in assay [3], the “PARP16 inhibition at 1 μM” value worked out at 79%, the “Selectivity … with PARP3” value was determined as 8 fold and the IC50 turned out to be 0.427 µM. Moreover, the “Selectivity … with PARP3” value in assay [3] (listed as Latonduine A (1)) was “≈ 8 fold”. Besides, in [11], the “Inhibition of PARP4, mean (panel)” value came out at 18.3. Moreover, the IC50 in assay [4] is 24.3 µM.

Source of the values: article PMC7557227 (ACS Omega, 2020).
